pIC50: −log10 of the molar value.
Experiments:
[1] = Antiplatelet activity against 10^-5 M ADP-induced human platelet aggregation at 100 uM by light transmission aggregometry; format: functional
In short: (§1)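 Platelet-rich plasma came from healthy volunteers' blood collected in sodium citrate (9:1) and spun at 150g, 21 °C for 10 min. Samples were prewarmed to 37 °C with compound (10^-4 M) or vehicle, then ADP was added (final 10^-5 or 10^-6 M). Shape change and aggregation were followed by light transmission for 3 min. Results are % of vehicle aggregation, mean of at least 2 experiments.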

[2] = Antiplatelet activity against 10^-6 M ADP-induced human platelet aggregation at 100 uM by light transmission aggregometry; format: functional; in short: as §1
[3] = molecular target: T1, Adenosine receptor A1 (Homo sapiens) (UniProt P30542); assay: Displacement of [3H]DPCPX from human adenosine A1 receptor expressed in CHO cells at 10 uM; format: cell-based
T1 sequence (whole entry): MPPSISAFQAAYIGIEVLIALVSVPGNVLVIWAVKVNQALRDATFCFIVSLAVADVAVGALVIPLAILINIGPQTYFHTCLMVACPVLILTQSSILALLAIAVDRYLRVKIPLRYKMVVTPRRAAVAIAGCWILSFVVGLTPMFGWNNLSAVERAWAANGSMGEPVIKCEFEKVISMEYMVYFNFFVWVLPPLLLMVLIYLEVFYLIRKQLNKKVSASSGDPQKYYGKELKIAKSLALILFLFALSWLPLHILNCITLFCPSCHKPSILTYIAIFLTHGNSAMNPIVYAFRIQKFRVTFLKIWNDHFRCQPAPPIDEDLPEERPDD
In short: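 Membranes from CHO cells expressing hA1 (50 µg protein) were incubated with [3H]DPCPX 1 nM in 50 mM Tris HCl pH 7.4 for 120 min at 25 °C. Non-specific binding was defined with 10 µM CHA. Bound ligand was separated by GF/B filtration and counted by scintillation. Results are % displacement of specific binding at the bracketed test concentration, mean ± SEM of four experiments in triplicate.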

[4] = molecular target: Adenosine receptor A2a (Homo sapiens) (UniProt P29274); assay: Displacement of [3H]ZM241385 from human adenosine A2A receptor expressed in CHO cells at 10 uM; format: cell-based
Chain of Adenosine receptor A2a (Homo sapiens) (P29274 whole entry): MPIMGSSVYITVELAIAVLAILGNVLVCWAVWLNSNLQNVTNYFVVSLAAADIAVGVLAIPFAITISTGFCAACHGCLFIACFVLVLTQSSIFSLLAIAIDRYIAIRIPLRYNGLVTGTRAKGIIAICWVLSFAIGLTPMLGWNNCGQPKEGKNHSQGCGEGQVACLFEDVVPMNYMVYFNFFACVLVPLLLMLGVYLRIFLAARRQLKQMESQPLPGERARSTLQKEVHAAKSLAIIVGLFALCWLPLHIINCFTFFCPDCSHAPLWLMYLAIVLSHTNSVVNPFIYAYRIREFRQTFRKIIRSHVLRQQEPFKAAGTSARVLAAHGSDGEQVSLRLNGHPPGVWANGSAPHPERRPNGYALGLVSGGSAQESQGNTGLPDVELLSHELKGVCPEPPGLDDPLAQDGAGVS
In short: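 Membranes from CHO cells expressing hA2A (50 µg protein) were incubated with [3H]ZM-241385 1 nM in 50 mM Tris HCl with 10 mM MgCl2, pH 7.4, for 60 min at 4 °C. Non-specific binding was defined with 1 µM ZM-241385. Samples were filtered on GF/B and counted by scintillation. Results are % displacement at the tested concentration, mean ± SEM of four experiments in triplicate.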

[5] = molecular target: T2, Adenosine receptor A3 (Homo sapiens) (UniProt P0DMS8); assay: Displacement of [3H]ABMECA from human adenosine A3 receptor expressed in CHO cells at 10 uM; format: cell-based; details: in the assay text read “[125I]ABMECA” for “[3H]ABMECA”
T2 sequence (whole entry): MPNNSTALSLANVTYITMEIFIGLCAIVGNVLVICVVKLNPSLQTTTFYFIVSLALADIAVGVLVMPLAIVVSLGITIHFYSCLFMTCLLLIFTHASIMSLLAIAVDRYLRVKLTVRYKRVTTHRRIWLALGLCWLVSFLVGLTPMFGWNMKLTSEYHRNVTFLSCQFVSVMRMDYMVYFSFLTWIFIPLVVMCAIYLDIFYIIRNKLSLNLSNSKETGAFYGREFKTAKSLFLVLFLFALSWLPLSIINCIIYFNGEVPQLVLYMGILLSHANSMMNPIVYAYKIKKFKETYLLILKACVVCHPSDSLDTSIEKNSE
In short: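 Non-specific binding was defined with 1 µM AB-MECA. Samples were filtered on GF/B and radioactivity was counted. Results are % displacement at the tested concentration, mean ± SEM of four experiments in triplicate.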

[6] = molecular target: Adenosine receptor A2b (Homo sapiens) (UniProt P29275); assay: Antagonist activity at human adenosine A2b receptor expressed in CHO cells expressed in inhibition of cAMP level; set-up: concentration or dose not given beside the values; details: concentration not given here
[7] = molecular target: Adenosine receptor A2b (Homo sapiens) (UniProt P29275); assay: Antagonist activity at human adenosine A2b receptor expressed in CHO cells expressed in inhibition of NECA-induced cAMP level; set-up: concentration or dose not given beside the values; details: concentration not given here
[8] = molecular target: P2Y purinoceptor 12 (Homo sapiens, UniProt Q9H244); assay: Antagonist activity at human recombinant P2Y12 receptor expressed in CHO FlpIn cells assessed as reduction n 2-methylthio-ADP mediated inhibition of forskolin-induced cAMP response element-directed luciferase expression by bright-glo assay; format: functional, cell-based
Chain of P2Y purinoceptor 12 (Q9H244 whole entry): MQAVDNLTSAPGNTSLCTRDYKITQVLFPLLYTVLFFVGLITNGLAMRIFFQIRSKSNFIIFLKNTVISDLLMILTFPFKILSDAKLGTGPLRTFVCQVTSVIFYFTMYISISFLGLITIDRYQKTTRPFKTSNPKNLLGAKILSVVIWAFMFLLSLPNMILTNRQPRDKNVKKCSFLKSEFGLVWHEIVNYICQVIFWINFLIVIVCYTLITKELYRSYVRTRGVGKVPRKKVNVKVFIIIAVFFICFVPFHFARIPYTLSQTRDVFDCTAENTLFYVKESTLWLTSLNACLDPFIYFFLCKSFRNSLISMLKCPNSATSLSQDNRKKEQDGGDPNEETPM
In short: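 CHO FlpIN cells stably expressing human P2Y12 were transiently transfected with a pCRE-luc reporter. After 24 h they were switched to physiological salt solution and exposed to forskolin 1 µM ± 2-methylthio-ADP 10 nM plus varying antagonist concentrations (DMSO vehicle) for 3.5 h at 37 °C. Luminescence was read after lysis with Bright-Glo. Responses are % of 2-methylthio-ADP response with DMSO only; n=4–8.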

[9] = molecular target: T2, Adenosine receptor A3 (Homo sapiens); assay: Displacement of [125I]ABMECA from human adenosine A3 receptor expressed in CHO cells at 10 uM

Row | Activity [3] | Activity [4] | Activity [5] | inhibition [6] | inhibition [7] | pIC50 [8] | Activity [9] | SMILES | Activity [1] | Activity [2]
1 | 2% | 1% | 46% | 2% | 4% |  |  | Cc1ccc(S(=O)(=O)Oc2cc(N)nc(SCCO)n2)cc1 | 99% | 57%
2 | 6% | 1% | 44% | 5% | 3% |  |  | Cc1ccc(S(=O)(=O)NCCSc2nc(N)cc(=O)[nH]2)cc1 | 89% | 51%
3 | 48% | 1% | 47% | 7% | 5% |  |  | CN(C)c1cccc2c(S(=O)(=O)Oc3cc(N)nc(SCCO)n3)cccc12 | 100% | 93%
4 |  |  |  |  |  |  |  | Cc1ccc(S(=O)(=O)Nc2cc(N)nc(SCCN)n2)cc1 | 91% | 91%
5 |  |  |  |  |  |  |  | Nc1cc(=O)[nH]c(SC(c2ccccc2)(c2ccccc2)c2ccccc2)n1 | 100% | 81%
6 |  |  |  |  |  |  |  | Nc1cc(OS(=O)(=O)c2ccccc2Cl)nc(SCC(F)(F)F)n1 | 102% | 97%
7 |  |  |  |  |  |  |  | Cc1ccc(S(=O)(=O)Oc2cc(N)nc(SCCNC(=O)OC(C)(C)C)n2)cc1 | 97% | 75%
8 |  |  |  |  |  |  |  | CN(C)c1cccc2c(S(=O)(=O)Oc3cc(N)nc(SCCN)n3)cccc12 | 99% | 83%
9 |  |  |  |  |  |  |  | Nc1cc(OS(=O)(=O)c2ccccc2Cl)nc(SCCO)n1 | 100% | 110%
10 |  |  |  |  |  |  |  | Cn1c(SCc2ccccc2Cl)nc(N)cc1=O | 88% | 61%
11 | 3% | 18% |  | 10% | 7% | 5.09 | 36% | Cc1ccc(S(=O)(=O)Oc2cc(N)nc(SCCN)n2)cc1 | 96% | 37%
12 |  |  |  |  |  |  |  | Cc1ccc(S(=O)(=O)Oc2cc(N)nc(SCc3ccccc3Cl)n2)cc1 | 100% | 68%
13 |  |  |  |  |  |  |  | CN(C)c1cccc2c(S(=O)(=O)Oc3cc(N)nc(SCC(F)(F)F)n3)cccc12 | 104% | 115%
14 |  |  |  |  |  |  |  | O=C(Nc1ccccc1)Nc1cc(=O)[nH]c(SCc2ccccc2Cl)n1 | 94% | 91%
15 | 7% | 7% | 21% | 3% | 8% |  |  | CC(C)(C)OC(=O)NCCSc1nc(N)cc(=O)[nH]1 | 76% | 40%
16 |  |  |  |  |  |  |  | Nc1cc(OS(=O)(=O)c2ccccc2Cl)nc(SCc2ccccc2Cl)n1 | 96% | 92%
17 |  |  |  |  |  |  |  | CN(C)c1cccc2c(S(=O)(=O)Oc3cc(N)nc(SCc4ccccc4Cl)n3)cccc12 | 101% | 96%
18 | 4% | 1% |  | 8% | 10% |  | 23% | CCCCCSc1nc(N)cc(OS(=O)(=O)c2ccccc2Cl)n1 | 95% | 58%
19 |  |  |  |  |  |  |  | CCCCCSc1nc(N)cc(OS(=O)(=O)c2ccc(C)cc2)n1 | 88% | 96%
20 |  |  |  |  |  |  |  | Nc1cc(=O)[nH]c(SCc2ccccc2Cl)n1 | 101% | 88%
21 |  |  |  |  |  |  |  | Nc1cc(=O)[nH]c(SCCO)n1 | 99% | 114%
22 |  |  |  |  |  |  |  | Cc1ccc(S(=O)(=O)Oc2cc(N)nc(SCC(F)(F)F)n2)cc1 | 101% | 105%
23 |  |  |  |  |  |  |  | CSc1nc(N)cc(OS(=O)(=O)c2ccc(C)cc2)n1 | 96% | 120%
24 |  |  |  |  |  |  |  | CCCCCSc1nc(N)cc(O)n1 | 100% | 63%
25 |  |  |  |  |  |  |  | O=c1cc(O)nc(SCc2ccccc2Cl)[nH]1 | 96% | 97%
26 |  |  |  |  |  |  |  | Nc1cc(OCc2ccccc2Cl)nc(SCc2ccccc2Cl)n1 | 95% | 86%

— ChEMBL document CHEMBL1152946, “6-Amino-2-mercapto-3H-pyrimidin-4-one derivatives as new candidates for the antagonism at the P2Y12 receptors” (Bioorg Med Chem, 2009)
